Test results published in ChEMBL document CHEMBL5230166, “Novel quinoline-piperazine hybrids: the design, synthesis and evaluation of antibacterial and antituberculosis properties” (RSC Med Chem, 2023).
≈ marks a conversion by molar mass, not a printed value.

Columns and labels:
Type in all cases: functional
Staphylococcus aureus [1] = test: Antibacterial activity against methicillin sensitive Staphylococcus aureus ATCC 29213 assessed as inhibition of bacterial growth incubated for 22 to 24 hrs; settings: time 22-24 hrs
Procedure, shortened: (§1)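 Broth MIC referenced to an earlier protocol. Inocula come from mid-log cultures sub-cultured on soybean casein digest agar, adjusted to McFarland (~10⁸ CFU/mL), then diluted to ~10⁵ CFU/mL. Compounds and controls are serially diluted from 64 to 0.03 µg/mL. Tested in triplicate, read after 22–24 h at 37 °C. MIC is the lowest concentration with no visible growth.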

Staphylococcus aureus [2] = test: Antibacterial activity against methicillin resistant Staphylococcus aureus ATCC 33591 assessed as inhibition of bacterial growth incubated for 22 to 24 hrs; settings: time 22-24 hrs
Procedure, shortened: (§2)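 Broth microdilution MIC. Strains were subcultured on Soybean Casein Digest Agar, and inocula were taken from mid-log culture, adjusted to McFarland (~10⁸ CFU/mL), then diluted to ~10⁵ CFU/mL. Serial dilutions ran from 64 to 0.03 µg/mL. Plates were incubated 22–24 h at 37 °C, in triplicate. MIC was the lowest concentration with no visible growth.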

[3] = test system: Staphylococcus epidermidis; test: Antibacterial activity against clinical isolate methicillin resistant Staphylococcus epidermidis AB 735 assessed as inhibition of bacterial growth incubated for 22 to 24 hrs; settings: time 22-24 hrs
Enterococcus faecalis = test: Antibacterial activity against vancomycin resistant Enterococcus faecalis ATCC 700802 assessed as inhibition of bacterial growth incubated for 22 to 24 hrs; settings: time 22-24 hrs; procedure, shortened: as §2
Enterococcus faecium = test: Antibacterial activity against Enterococcus faecium ATCC 49624 assessed as inhibition of bacterial growth incubated for 22 to 24 hrs; settings: time 22-24 hrs; procedure, shortened: as §1
Escherichia coli = test: Antibacterial activity against clinical isolate Escherichia coli AB 117 assessed as inhibition of bacterial growth incubated for 22 to 24 hrs; settings: time 22-24 hrs
Klebsiella pneumoniae = test: Antibacterial activity against clinical isolate Klebsiella pneumoniae AB 356 assessed as inhibition of bacterial growth incubated for 22 to 24 hrs; settings: time 22-24 hrs
Pseudomonas aeruginosa = test: Antibacterial activity against clinical isolate Pseudomonas aeruginosa AB 645 assessed as inhibition of bacterial growth incubated for 22 to 24 hrs; settings: time 22-24 hrs
Acinetobacter baumannii = test: Antibacterial activity against clinical isolate Acinetobacter baumannii BAA 747 assessed as inhibition of bacterial growth incubated for 22 to 24 hrs; settings: time 22-24 hrs
Moraxella catarrhalis = test: Antibacterial activity against Moraxella catarrhalis ATCC 25238 assessed as inhibition of bacterial growth incubated for 22 to 24 hrs; settings: time 22-24 hrs; procedure, shortened: as §1
[4] = test system: Mycolicibacterium smegmatis; test: Antibacterial activity against Mycobacterium smegmatis ATCC 607 assessed as inhibition of bacterial growth incubated for 2 days by CLSI protocol based broth microdilution method; settings: ATCC 607, 48 h, time 2 day
Procedure, shortened: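 CLSI broth microdilution in Middlebrook 7H9 with 10% ADC. Compounds are dissolved in DMSO at 4.0 mg/mL (stock) and serially diluted from 64 to 0.015 µg/mL. Inoculum is ~10⁵ CFU/mL, checked by plating on 7H11 agar. Rifampin and levofloxacin are positive controls; drug-free broth with DMSO is the negative control. Growth inhibition is read after 2 days at 37 °C as MIC.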

[5] = test system: Mycobacterium tuberculosis; test: Antibacterial activity against Mycobacterium tuberculosis H37Rv ATCC 25618 assessed as inhibition of bacterial growth incubated for 2 days by CLSI protocol based broth microdilution method; settings: H37Rv ATCC 25618, 48 h, time 2 day

Row | SMILES | MIC (Staphylococcus aureus [1]) | MIC (Staphylococcus aureus [2]) | MIC [3] | MIC (Enterococcus faecalis) | MIC (Enterococcus faecium) | MIC (Escherichia coli) | MIC (Klebsiella pneumoniae) | MIC (Pseudomonas aeruginosa) | MIC (Acinetobacter baumannii) | MIC (Moraxella catarrhalis) | MIC [4] | MIC [5]
1 | COc1cc(CN2CCN(S(=O)(=O)c3ccc(NC(C)=O)cc3)CC2)nc2ccc(F)cc12 | > 64 µg/mL | > 64 µg/mL | 64 µg/mL (≈ 135 µM) | > 64 µg/mL | > 64 µg/mL | > 64 µg/mL | > 64 µg/mL | > 64 µg/mL | > 64 µg/mL | 32 µg/mL (≈ 67.7 µM) | > 64 µg/mL | > 64 µg/mL
2 | COc1ccc2nc(CN3CCN(C(=O)C4CCC4)CC3)cc(OC)c2c1 | > 64 µg/mL | > 64 µg/mL | > 64 µg/mL | > 64 µg/mL | > 64 µg/mL | > 64 µg/mL | > 64 µg/mL | > 64 µg/mL | > 64 µg/mL | 2 µg/mL (≈ 5.41 µM) | > 64 µg/mL | > 64 µg/mL
3 | COc1ccc2nc(CN3CCN(S(=O)(=O)c4ccc(NC(C)=O)cc4)CC3)cc(OC)c2c1 | > 64 µg/mL | > 64 µg/mL | > 64 µg/mL | > 64 µg/mL | > 64 µg/mL | > 64 µg/mL | > 64 µg/mL | > 64 µg/mL | > 64 µg/mL | > 64 µg/mL | > 64 µg/mL | > 64 µg/mL
4 | COc1ccc2nc(CN3CCN(C(=O)c4ccccc4OC)CC3)cc(OC)c2c1 | > 64 µg/mL | > 64 µg/mL | > 64 µg/mL | > 64 µg/mL | > 64 µg/mL | > 64 µg/mL | > 64 µg/mL | > 64 µg/mL | > 64 µg/mL | > 64 µg/mL | > 64 µg/mL | > 64 µg/mL
5 | COc1ccc(S(=O)(=O)N2CCN(Cc3cc(OC)c4cc(F)ccc4n3)CC2)cc1 | > 64 µg/mL | > 64 µg/mL | > 64 µg/mL | > 64 µg/mL | > 64 µg/mL | > 64 µg/mL | > 64 µg/mL | > 64 µg/mL | > 64 µg/mL | > 64 µg/mL | > 64 µg/mL | > 64 µg/mL
6 | COc1cc(CN2CCN(C(=O)c3cccc(Cl)c3)CC2)nc2ccc(F)cc12 | > 64 µg/mL | > 64 µg/mL | > 64 µg/mL | > 64 µg/mL | > 64 µg/mL | > 64 µg/mL | > 64 µg/mL | > 64 µg/mL | > 64 µg/mL | 64 µg/mL (≈ 155 µM) | > 64 µg/mL | > 64 µg/mL
7 | COc1ccc2nc(CN3CCN(C(=O)c4ccccc4F)CC3)cc(OC)c2c1 | > 64 µg/mL | > 64 µg/mL | > 64 µg/mL | > 64 µg/mL | > 64 µg/mL | > 64 µg/mL | > 64 µg/mL | > 64 µg/mL | > 64 µg/mL | > 64 µg/mL | > 64 µg/mL | > 64 µg/mL
8 | COc1cc(CN2CCN(C(=O)c3ccccc3F)CC2)nc2ccc(F)cc12 | > 64 µg/mL | > 64 µg/mL | > 64 µg/mL | > 64 µg/mL | > 64 µg/mL | > 64 µg/mL | > 64 µg/mL | > 64 µg/mL | > 64 µg/mL | > 64 µg/mL | > 64 µg/mL | > 64 µg/mL
9 | COc1ccc2nc(CN3CCN(S(=O)(=O)c4c(F)c(F)c(F)c(F)c4F)CC3)cc(OC)c2c1 | > 64 µg/mL | > 64 µg/mL | > 64 µg/mL | > 64 µg/mL | > 64 µg/mL | > 64 µg/mL | > 64 µg/mL | > 64 µg/mL | > 64 µg/mL | > 64 µg/mL | > 64 µg/mL | > 64 µg/mL
10 | COc1cc(Cc2cnc(N)nc2N)cc(OC)c1OC [TRIMETHOPRIM] | 4 µg/mL (≈ 13.8 µM) | 8 µg/mL (≈ 27.6 µM) | > 8 µg/mL | 0.25 µg/mL (≈ 0.861 µM) | 0.03 µg/mL (≈ 0.103 µM) | 16 µg/mL (≈ 55.1 µM) | 2 µg/mL (≈ 6.89 µM) | > 8 µg/mL | > 8 µg/mL | 4 µg/mL (≈ 13.8 µM) | – | –
11 | COc1cc(CN2CCN(C(=O)c3ccccc3C)CC2)nc2ccc(F)cc12 | > 64 µg/mL | > 64 µg/mL | > 64 µg/mL | > 64 µg/mL | > 64 µg/mL | > 64 µg/mL | > 64 µg/mL | > 64 µg/mL | > 64 µg/mL | > 64 µg/mL | > 64 µg/mL | > 64 µg/mL
12 | CNS(=O)(=O)N1CCN(Cc2cc(OC)c3cc(OC)ccc3n2)CC1 | > 64 µg/mL | > 64 µg/mL | > 64 µg/mL | > 64 µg/mL | > 64 µg/mL | > 64 µg/mL | > 64 µg/mL | > 64 µg/mL | > 64 µg/mL | > 64 µg/mL | > 64 µg/mL | > 64 µg/mL
